Data reported in ChEMBL document CHEMBL1127674, “Enhanced brain delivery of an anti-HIV nucleoside 2'-F-ara-ddI by xanthine oxidase mediated biotransformation” (J Med Chem, 1994).

Key:
[1] = test system: Mus musculus; test: Bioavailability in mouse brain after intravenous administration of equimolar doses of ( 2'F-ara-ddI + 2'F-ara-ddP); type: ADME, organism-based; settings: in vivo
[2] = test system: Mus musculus; test: Bioavailability in mouse brain after oral administration of equimolar doses of ( 2'F-ara-ddI + 2'F-ara-ddP); type: ADME, organism-based; settings: in vivo
In short: (§1)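 Single-dose pharmacokinetics in female NIH-Swiss mice given the compound in saline, either intragastrically or iv via tail vein over 30 s. Three mice sampled per time point. Serum or brain homogenate assayed by HPLC-UV at 260 nm. AUC calculated by Lagrange polynomial integration. Bioavailability taken as the ratio of oral to iv AUC.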

[3] = test system: Mus musculus; test: Apparent clearance in mice after oral administration of 100 mg/kg of dose; type: ADME, organism-based; set-up: dose 100 mg/kg, route oral; settings: in vivo
In short: (§2)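 Female NIH-Swiss mice, 24–28 g. Compounds dissolved in physiological saline at 15 mg/mL and given once, either intragastrically or iv via tail vein over 30 s, at 100 or 106.8 mg/kg (equimolar). Three mice per time point, killed by heart puncture under ether. Serum and brain stored at -20 °C. Brain homogenized 1:1 (g:mL) in isotonic phosphate buffer, pH 7.4. Analysis by reversed-phase HPLC with UV at 260 nm and an internal standard. Noncompartmental pharmacokinetics, AUC by Lagrange polynomial integration.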

[4] = test system: Mus musculus; test: Bioavailability in mouse serum after oral administration of 100 mg/kg of dose; type: ADME, organism-based; settings: in vivo
[5] = Half-life in mouse serum after oral administration of 100 mg/kg of dose; type: ADME, organism-based; set-up: dose 100 mg/kg, route oral; in short: as §2
[6] = Evaluated for the maximum serum concentration administered at 1 hour in mice; type: ADME, organism-based; settings: mouse
In short: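 Serum drug level in female NIH-Swiss mice after a single intragastric dose in saline, 100 mg/kg for the prodrug or an equimolar dose for the parent. Blood drawn by heart puncture under ether, three mice per time point. Serum analyzed by reversed-phase HPLC with UV at 260 nm; detection limit 50–100 ng/mL. Peak concentration read from the concentration–time profile and given as mean ± SD.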

[7] = test system: Mus musculus; test: Bioavailability in mouse serum after intravenous administration of equimolar doses of ( 2'F-ara-ddI + 2'F-ara-ddP); type: ADME, organism-based; settings: in vivo
[8] = test system: Mus musculus; test: Bioavailability in mouse serum after oral administration of equimolar doses of ( 2'F-ara-ddI + 2'F-ara-ddP); type: ADME, organism-based; settings: in vivo
[9] = test system: Mus musculus; test: Apparent volume of distribution in mice after oral administration of 100 mg/kg of dose; type: ADME, organism-based; set-up: dose 100 mg/kg, route oral; settings: in vivo; in short: as §2
[10] = Apparent volume of distribution in mice after intravenous administration of 105.1 mg/kg of dose; type: ADME, organism-based; set-up: dose 105.1 mg/kg, route intravenous; settings: mouse, in vivo, read-out: Vss
[11] = test system: Mus musculus; test: Bioavailability in mouse brain after intravenous administration of 105.1 mg/kg of dose; type: ADME, organism-based; settings: in vivo
[12] = Half-life in mouse brain after oral administration of 100 mg/kg of dose; type: ADME, organism-based; set-up: dose 100 mg/kg, route oral; in short: as §2
[13] = Half-life in mouse serum after intravenous administration of 100 mg/kg of dose
[14] = test system: Mus musculus; test: Bioavailability in mouse serum after intravenous administration of 105.1 mg/kg of dose; type: ADME, organism-based; settings: in vivo
[15] = Half-life in mouse brain after intravenous administration of 100 mg/kg of dose
[16] = test system: Mus musculus; test: Apparent clearance in mice after intravenous administration of 105.1 mg/kg of dose; type: ADME, organism-based; set-up: dose 105.1 mg/kg, route intravenous; settings: in vivo
[17] = Bioavailability after oral administration of 100 mg/kg of dose in mouse; type: ADME, organism-based; settings: in vivo; in short: as §1
[18] = test system: Mus musculus; test: Bioavailability in mouse brain after oral administration of 100 mg/kg of dose; type: ADME, organism-based; settings: in vivo; in short: as §1

AUC [1] | AUC [2] | CI [3] | AUC [4] | half-life [5] | Cmax [6] | AUC [7] | AUC [8] | Vss [9] | Vd [10] | AUC [11] | half-life [12] | half-life [13] | AUC [14] | half-life [15] | CI [16] | bioavailability [17] | AUC [18] | SMILES
48 uM L | 47.9 uM L | 48 mL/min/kg | 154 uM L | 257 min | 48.1 µM | 132 uM L | 134 uM L | 14.5 L/kg |  |  |  |  |  |  |  |  |  | OCC1CC(F)C(n2cnc3c(O)ncnc32)O1 (configuration not stated)
 |  | 48.3 mL/min/kg | 153 uM L | 47.4 min |  |  |  | 2.32 L/kg | 1.12 L/kg | 120 uM L | 39 min | 24 min | 252 uM L | 25.2 min | 29.3 mL/min/kg | 60.7% | 32.3 uM L | OCC1CC(F)C(n2cnc3cncnc32)O1 (configuration not stated)
